In general, pIC50 refers to the IC50 on a negative log10 scale, so that one unit is a factor of ten.

pIC50: −log10 of the molar value.

The test system of this assay is RAW264.7. Nature of the assay: Antiinflammatory activity in mouse RAW264.7 cells assessed as inhibition of LPS-induced NO production. The format is functional, cell-based. In a few lines: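 RAW 264.7 cells seeded at 2 × 10^5 cells/mL, stimulated with 1 µg/mL LPS with or without test compound, 37 °C for 24 h. Nitrite in cell-free supernatant measured by Griess reagent (sulfanilamide in phosphoric acid plus N-(1-naphthyl)ethylenediamine), absorbance at 550 nm against sodium nitrite standard curve. IC50 for 50% NO inhibition; triplicate, mean ± SD. Viability checked by CCK assay.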
For the compound `COc1cc2ccc3cc(O)ccc3c2c(OC)c1O`, the pIC50 was 4.45.

In the case of `COc1c(O)cc2ccc3c(OC)ccc(O)c3c2c1OC`, the negative logarithm of the IC50 (pIC50) was 4.69.

Consider `COc1cc(O)cc(CCc2ccc(OC)c(OC)c2)c1`, for which the pIC50 was less than 4.30.

In the case of `COc1cc2c(c(O)c1OC)-c1ccc(O)cc1CC2` [EPHEMERANTHOL A], the pIC50 was 4.92.

Regarding `COc1c(O)c(O)cc2c1-c1c(O)cccc1CC2` [EPHENERANTHOL C], the pIC50 is 4.75.

Regarding `COc1c(O)cc2c(c1OC)-c1ccc(O)cc1CC2` [ERIANTHRIDIN], the pIC50 is 4.71.

Regarding `COc1c(O)c(O)cc2ccc3cccc(O)c3c12` [FIMBRIOL B], the pIC50 was 4.54.

On to `COc1cc2c(c(OC)c1O)-c1ccc(O)cc1CC2` [FLAVANTHRIDIN], for which the pIC50 was 4.47.

Consider `COc1cc(O)cc(CCc2ccc(O)c(OC)c2)c1` [GIGANTOL], for which the negative-log IC50 (pIC50) was less than 4.30.

For the compound `COc1cc(O)cc2c1-c1c(O)cccc1CC2` [HIRCINOL], the pIC50 is 4.58.

Turning to `COc1cc(O)c2c(c1)CCc1cc(O)ccc1-2` [LUSIANTHRIDIN], the pIC50 is 5.02.

`COc1cc(CCc2cc(OC)c(O)c(OC)c2)ccc1O` [MOSCATILIN]: the pIC50 is 4.56.

On to `N=C(N)NN` [PIMAGEDINE], for which the pIC50 is 4.76.

The values above are taken from ChEMBL document CHEMBL1158600, “Phenanthrenes from Dendrobium nobile and their inhibition of the LPS-induced production of nitric oxide in macrophage RAW 264.7 cells” (Bioorg Med Chem Lett, 2010).
